Data taken from ChEMBL document CHEMBL5252510, “A Novel Potent Oral Series of VEGFR2 Inhibitors Abrogate Tumor Growth by Inhibiting Angiogenesis” (J Med Chem, 2016).
Calls of active or inactive are those of the source. The calls are words filed in the database; no cut-off is given here.

Columns and labels:
Mus musculus [1] = species: Mus musculus; assay: Antiangiogenic activity in C57BL/6jNpa mouse harbouring mouse B16-BL6 cells assessed as reduction in tumor plasma volume by measuring T/C ratio measured after 3 days by DCE-MRI assay; format: functional; details: time 3 day
In short: (§1)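 C57BL/6JNpa mice bearing B16/BL6 cervical lymph-node metastases, at least 8 per group, anaesthetized and given contrast agent; DCE-MRI Ktrans and iAUEC (permeability) and Vp (plasma volume) measured before and again after daily treatment; change per mouse recorded, mean ± SEM, one-way ANOVA with Holm-Sidak comparisons versus vehicle.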

Mus musculus [2] = assay: Anti-angiogenesis activity in FVB mouse model assessed as inhibition of VEGF-induced tissue weight at 0.3 mg/kg, po qd treated for 4 to 6 hrs prior to chamber implantation and continuing for 4 days measured after 24 hrs post last dose; format: functional, organism-based; details: time 5.0 day
In short: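 Female FVB mice (18-20 g), porous chambers with VEGF (2 μg/mL) in 0.8 % w/v agar containing heparin 20 U/mL implanted s.c. in flank; compound p.o. once daily in 100 % PEG200 (5 mL/kg) from 4-6 h before implantation for 4 days; tissue removed 24 h after last dose, weighed, lysate assayed for TIE-2 by sandwich ELISA; n=6 per dose, mean ± SEM.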

Mus musculus [3] = species: Mus musculus; assay: Antiangiogenic activity in C57BL/6jNpa mouse harbouring mouse B16-BL6 cells assessed as reduction in K-trans level by measuring T/C ratio measured after 3 days by DCE-MRI assay; format: functional; details: time 3 day; in short: as §1
[4] = Antitumor activity against rat BN472 cell implanted in Brown-Norway rat assessed as tumor growth inhibition by measuring T/C ratio at 3 mg/kg, po qd measured upto 14 days; format: functional; details: time <= 14 day
In short: (§2)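 Female Brown-Norway rats (160-180 g) given 3 mm³ BN472 tumor fragments in mammary fat pads; at about 200 mm², randomized into groups of 7-8 and dosed orally with compound or PEG300 vehicle over 14 days; tumor growth followed, T/C computed; significance by 2-way RM-ANOVA.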

[5] = Antitumor activity against rat BN472 cell implanted in Brown-Norway rat assessed as T/C ratio at 3 mg/kg, po qd measured upto 14 days; format: functional; details: time <= 14 day; in short: as §2
Mus musculus [6] = species: Mus musculus; assay: Antiangiogenic activity in C57BL/6jNpa mouse harbouring mouse B16-BL6 cells assessed as reduction in K-trans level measured after 3 days by DCE-MRI assay relative to control; format: functional; design: scale not given: the % may be the effect or the level left; details: time 3 day; in short: as §1
[7] = biological target: Mast/stem cell growth factor receptor Kit (Homo sapiens, UniProt P10721); assay: Inhibition of human recombinant GST-fused c-KIT expressed in baculovirus expression system using poly-Glu-Tyr (4:1) as substrate measured after 10 mins in presence of gamma-[33P]-ATP by scintillation counting analysis
In short: (§3)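 GST-fused kinase domains were expressed in baculovirus and purified on glutathione-Sepharose. 10 min at ambient temperature, stopped with EDTA. Filter binding and scintillation counting. IC50 by linear regression of percent inhibition.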

[8] = biological target: T1, Vascular endothelial growth factor receptor 2 (Homo sapiens, UniProt P35968); assay: Inhibition of human recombinant GST-fused VEGFR2 kinase domain transphosphorylation expressed in baculovirus expression system using poly-Glu-Tyr (4:1) as substrate measured after 10 mins in presence of gamma-[33P]-ATP by scintillation counting analysis
[9] = Tmax in OFA rat at 25 mg/kg, po measured upto 24 hrs by HPLC/UV analysis; format: ADME, organism-based; details: in vivo
In short: (§4)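 Female OFA rats, femoral artery/vein catheterized and recovered 96 h. Oral gavage of a micronized suspension in 0.5 % carboxymethyl cellulose at 25 or 3 mg/kg. Bioavailability taken against femoral-vein iv dosing. Plasma sampled 5 min–24 h (9 time points).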

[10] = biological target: T1, Vascular endothelial growth factor receptor 2; assay: Inhibition of VEGF-induced human VEGFR2 autophosphorylation expressed in HUVEC cells measured after 2 hrs by chemiluminescence assay; format: cell-based
[11] = biological target: T1, Vascular endothelial growth factor receptor 2; assay: Inhibition of VEGF-induced human VEGFR2 autophosphorylation transfected in CHO cells measured after 2 hrs by chemiluminescence assay; format: cell-based
[12] = biological target: Receptor tyrosine-protein kinase erbB-2 (Homo sapiens, UniProt P04626); assay: Inhibition of ERBB2 (unknown origin) autophosphorylation expressed in human BT-474 cells by ELISA-based assay; format: cell-based
In short: (§5)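 Cells were stimulated with the respective ligand. Receptor tyrosine kinase autophosphorylation in the presence of compound was quantified by ELISA.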

[13] = biological target: Mast/stem cell growth factor receptor Kit (Homo sapiens, UniProt P10721, K642E); assay: Inhibition of KIT K642E mutant (unknown origin) autophosphorylation expressed in human GIST882 cells by ELISA-based assay; format: cell-based; in short: as §5
[14] = biological target: Platelet-derived growth factor receptor beta (Homo sapiens, UniProt P09619); assay: Inhibition of PDGFR (unknown origin) autophosphorylation expressed in mouse BALB/3T3 clone A31 cells by ELISA-based assay; format: cell-based; in short: as §5
[15] = biological target: Angiopoietin-1 receptor (Homo sapiens) (UniProt Q02763); assay: Inhibition of human recombinant GST-fused TIE2 expressed in baculovirus expression system using poly-Glu-Tyr (4:1) as substrate measured after 10 mins in presence of gamma-[33P]-ATP by scintillation counting analysis; in short: as §3
[16] = biological target: Proto-oncogene tyrosine-protein kinase receptor Ret (Homo sapiens, UniProt P07949); assay: Inhibition of RET (unknown origin) autophosphorylation expressed in mouse NIH3T3 cells by ELISA-based assay; format: cell-based; in short: as §5
[17] = Dose normalized Cmax in OFA rat at 25 mg/kg, po measured upto 24 hrs by HPLC/UV analysis; format: ADME, organism-based; details: in vivo; in short: as §4
Bcr/Abl fusion protein = Bcr/Abl fusion protein (Homo sapiens, UniProt P00519); assay: Inhibition of BCR-ABL (unknown origin) autophosphorylation expressed in mouse 32D cells by ELISA-based assay; format: cell-based; in short: as §5
Insulin receptor = Insulin receptor (Homo sapiens, UniProt P06213); assay: Inhibition of INSR (unknown origin) autophosphorylation expressed in […] by ELISA-based assay; format: cell-based; in short: as §5
[18] = Volume of distribution at steady state in OFA rat at 2.5 mg/kg, iv measured upto 24 hrs by HPLC/UV analysis; format: ADME, organism-based; details: in vivo, read-out: Vdss
In short: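 Female OFA rats with femoral artery and vein catheters, 96 h recovery. IV into femoral vein: 2.5 mg/kg in ethanol/dimethylisosorbide/PEG400/D5W (10/15/35/40) or 1 mg/kg in NMP/PEG200 (30:70). Plasma sampled at 5, 15, 30 min, 1, 2, 4, 6, 8, 24 h; drug measured by HPLC (UV or MS-MS stated); parameters dose normalized, n=2-4.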

[19] = Oral bioavailability in OFA rat at 25 mg/kg measured upto 24 hrs by HPLC/UV analysis; format: ADME, organism-based; details: in vivo; in short: as §4
B16-BL6 = assay: Antitumor activity against mouse B16-BL6 cells implanted in C57BL/6jNpa mouse assessed as primary tumor growth inhibition by measuring T/C ratio at 1 mg/kg, po qd started on day 7 post implantation measured after 21 days; details: time 7-21 day
[20] = Dose normalized AUC(0 to infinity) in OFA rat at 3 mg/kg, po measured upto 24 hrs by HPLC/UV analysis; format: ADME, organism-based; details: in vivo; in short: as §4

In the case of `Nc1nccc(Oc2ccc3c(C(=O)Nc4ccc(F)c(C(F)(F)F)c4)cccc3c2)n1`, the T/C (Mus musculus [1]) is reported as 0.36, the Activity (Mus musculus [2]) is reported as “Active” and the T/C (Mus musculus [3]) is reported as 0.39. The T/C [4] was 5.6, the T/C [5] was 0.056 and the Activity (Mus musculus [6]) was 61%.
With `Nc1nccc(Oc2ccc3c(C(=O)Nc4cccc(C(F)(F)F)c4)cccc3c2)n1` the IC50 [7] was greater than 10 µM, the IC50 [8] was 9 nM and the Tmax [9] was 2 h. For the same compound, the IC50 [10] was 2.9 nM, the IC50 [11] was 4.2 nM and the IC50 [12] was greater than 500 nM. For the same compound, the IC50 [13] was 30 nM, the IC50 [14] was 30 nM and the T/C [4] was 35.5. The inhibition [15] was “Active”, the IC50 [16] was 30 nM and the Cmax/dose [17] was 0.28 µmol/L. For the same compound, the IC50 (Bcr/Abl fusion protein) was greater than 500 nM, the IC50 (Insulin receptor) was greater than 500 nM and the Vd [18] was 1.3 L/kg. For the same compound, the bioavailability [19] was 35%.
`O=C(Nc1cccc(C(F)(F)F)c1)c1cccc2cc(Oc3cc(CO)ncn3)ccc12` [BFH-772] showed an IC50 [7] greater than 2 µM, an IC50 [8] of 2.7 nM and an IC50 [10] of 3 nM. It also gave an IC50 [11] of 4.6 nM, an IC50 [12] greater than 500 nM and an IC50 [13] of 30 nM. The T/C (B16-BL6) was 0.73, the IC50 [14] was 30 nM and the Activity (Mus musculus [2]) was “Active”. The inhibition [15] was “Active”, the IC50 [16] was 30 nM and the IC50 (Bcr/Abl fusion protein) was greater than 500 nM. For the same compound, the IC50 (Insulin receptor) was greater than 500 nM and the AUC/dose [20] was 13.2 µmol·h/L.
